In ChEMBL document CHEMBL4814038, “Discovery of sertraline and its derivatives able to combat drug-resistant gastric cancer cell via inducing apoptosis” (Bioorg Med Chem Lett, 2021) one finds Activity, viability and IC50 data, which are given here for 23 compounds.

Experiment [1] deals with SGC-7901. In words: Antiproliferative activity against cisplatin resistant human SGC-7901 cells assessed as sensitizing activity at 20 uM in presence of cisplatin. Type of experiment: functional, cell-based. In a few lines:
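Cisplatin-resistant SGC-7901/DDP cells treated with each compound at 20 μM in combination with DDP (15 μM). Sensitizing effect read as inhibition of proliferation.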

For experiment [2], the system named is SGC-7901. Nature of the experiment: Induction of apoptosis in human SGC-7901 cells assessed as upregulation of cleaved caspase 3 expression level by Western blotting analysis. Particulars: dose 3-6 µM. Type of experiment: functional, cell-based. (In general: Immunoblotting shows a protein as a band on a membrane.)
Experiment [3] deals with SGC-7901. In words: Induction of apoptosis in human SGC-7901 cells assessed as late apoptotic cells at 3 uM by FITC/PI staining based flow cytometry analysis (reference value: 2.56 %). Type of experiment: functional. Background: Flow cytometry measures light scatter and fluorescence of single cells or particles in a stream.
Experiment [4] can be described thus: Effect on PI3K/AKT/mTOR signaling pathway in human SGC-7901 cells assessed as reduction in phosphorylated AKT expression at 3 to 6 uM by Western blotting analysis. Type of experiment: cell-based. Particulars: filed as modulator, dose 3-6 µM. In a few lines: (§1)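 SGC-7901/DDP cells given DDP (15 μM) alone or with compound at 8 and 16 μM (parent) or 3 and 6 μM (derivatives). PI3K, Akt, mTOR and their phosphorylated forms detected by Western blotting.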

A short description of experiment [5]: Effect on PI3K/AKT/mTOR signaling pathway in human SGC-7901 cells assessed as reduction in phosphorylated mTOR expression at 3 to 6 uM by Western blotting analysis. Type of experiment: cell-based. Particulars: filed as modulator, dose 3-6 µM. The gist of the method: as §1
Experiment [6] relates to SGC-7901. Nature of the experiment: Induction of apoptosis in human SGC-7901 cells assessed as necrotic cells at 3 uM by FITC/PI staining based flow cytometry analysis (reference value: 0.068 %). Type of experiment: functional.
Experiment [7] relates to SGC-7901. Nature of the experiment: Induction of apoptosis in human SGC-7901 cells assessed as viable cells at 3 uM by FITC/PI staining based flow cytometry analysis (reference value: 94.3 %). Type of experiment: functional. Particulars: read-out: Activity.
The test system of experiment [8] is SGC-7901. Nature of the experiment: Induction of cell cycle arrest in human SGC-7901 cells assessed as accumulation at G0/G1 phase at 3 to 6 uM by flow cytometry analysis. Type of experiment: functional, cell-based. Particulars: dose 3-6 µM. In a few lines: (§2)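 SGC-7901/DDP cells exposed to DDP (15 μM) with compound at 8 and 16 μM (parent) or 3 and 6 μM (derivatives). Cell-cycle distribution measured by flow cytometry, with G0/G1 fraction scored.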

The subject of experiment [9] is SGC-7901. In words: Antiproliferative activity against cisplatin resistant human SGC-7901 cells assessed as sensitizing activity in presence of cisplatin. Type of experiment: functional, cell-based. In a few lines:
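Cisplatin-resistant SGC-7901/DDP cells co-treated with DDP (15 μM) and compound over 1.0, 2.0, 4.0, 8.0, 12, 16, 20, 24 μM. IC50 derived from inhibition of proliferation.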

Experiment [10] can be described thus: Effect on PI3K/AKT/mTOR signaling pathway in human SGC-7901 cells assessed as change in total AKT expression at 3 to 6 uM by Western blotting analysis. Particulars: dose 3-6 µM. Type of experiment: cell-based. The gist of the method:
as §1

Experiment [11] is described as follows: Effect on PI3K/AKT/mTOR signaling pathway in human SGC-7901 cells assessed as reduction in phosphorylated PI3K expression at 3 to 6 uM by Western blotting analysis. Particulars: filed as modulator, dose 3-6 µM. Type of experiment: cell-based. In a few lines: as §1
Experiment [12] can be described thus: Effect on PI3K/AKT/mTOR signaling pathway in human SGC-7901 cells assessed as change in total mTOR expression at 3 to 6 uM by Western blotting analysis. Type of experiment: cell-based. Particulars: dose 3-6 µM. The gist of the method:
as §1

In experiment [13] the test system is SGC-7901. Nature of the experiment: Induction of apoptosis in human SGC-7901 cells assessed as early apoptotic cells at 3 uM by FITC/PI staining based flow cytometry analysis (reference value: 3.06 %). Type of experiment: functional.
The nature of experiment [14]: Effect on PI3K/AKT/mTOR signaling pathway in human SGC-7901 cells assessed as change in total PI3K expression at 3 to 6 uM by Western blotting analysis. Type of experiment: cell-based. Particulars: dose 3-6 µM. In a few lines: as §1
For experiment [15], the system named is SGC-7901. In words: Induction of apoptosis in human SGC-7901 cells assessed as viable cells at 8 uM by FITC/PI staining based flow cytometry analysis (reference value: 94.3 %). Type of experiment: functional. Particulars: read-out: Activity.
Experiment [16] relates to SGC-7901. In words: Induction of apoptosis in human SGC-7901 cells assessed as late apoptotic cells at 8 uM by FITC/PI staining based flow cytometry analysis (reference value: 2.56 %). Type of experiment: functional.
Experiment [17] is described as follows: Effect on PI3K/AKT/mTOR signaling pathway in human SGC-7901 cells assessed as change in total mTOR expression at 8 to 16 uM by Western blotting analysis. Type of experiment: cell-based. Particulars: dose 8-16 µM. The gist of the method:
as §1

Experiment [18] in a line: Effect on PI3K/AKT/mTOR signaling pathway in human SGC-7901 cells assessed as reduction in phosphorylated AKT expression at 8 to 16 uM by Western blotting analysis. Type of experiment: cell-based. Particulars: filed as modulator, dose 8-16 µM. In a few lines: as §1
Experiment [19] is described as follows: Effect on PI3K/AKT/mTOR signaling pathway in human SGC-7901 cells assessed as reduction in phosphorylated PI3K expression at 8 to 16 uM by Western blotting analysis. Type of experiment: cell-based. Particulars: filed as modulator, dose 8-16 µM. The gist of the method: as §1
A short description of experiment [20]: Effect on PI3K/AKT/mTOR signaling pathway in human SGC-7901 cells assessed as change in total AKT expression at 8 to 16 uM by Western blotting analysis. Particulars: dose 8-16 µM. Type of experiment: cell-based. The gist of the method: as §1
For experiment [21], the system named is SGC-7901. Nature of the experiment: Induction of apoptosis in human SGC-7901 cells assessed as necrotic cells at 8 uM by FITC/PI staining based flow cytometry analysis (reference value: 0.068 %). Type of experiment: functional.
The nature of experiment [22]: Effect on PI3K/AKT/mTOR signaling pathway in human SGC-7901 cells assessed as reduction in phosphorylated mTOR expression at 8 to 16 uM by Western blotting analysis. Type of experiment: cell-based. Particulars: filed as modulator, dose 8-16 µM. The gist of the method: as §1
Experiment [23] in a line: Effect on PI3K/AKT/mTOR signaling pathway in human SGC-7901 cells assessed as change in total PI3K expression at 8 to 16 uM by Western blotting analysis. Type of experiment: cell-based. Particulars: dose 8-16 µM. The gist of the method: as §1
The subject of experiment [24] is SGC-7901. Nature of the experiment: Induction of apoptosis in human SGC-7901 cells assessed as early apoptotic cells at 8 uM by FITC/PI staining based flow cytometry analysis (reference value: 3.06 %). Type of experiment: functional.
The test system of experiment [25] is SGC-7901. In words: Induction of cell cycle arrest in human SGC-7901 cells assessed as accumulation at G0/G1 phase at 8 to 16 uM by flow cytometry analysis. Particulars: dose 8-16 µM. Type of experiment: functional, cell-based. The gist of the method: as §2

Activity calls are given as the source filed them. The rule behind the calls is not given here.

On to `N[C@H]1CC[C@H](c2ccc(Cl)c(Cl)c2)c2ccccc21` (relative stereo), for which the outcome in the experiment on SGC-7901 [1] was inactive.
As to `Clc1ccc([C@H]2CC[C@H](NCCN3CCNCC3)c3ccccc32)cc1Cl` (relative stereo), the Activity entry with SGC-7901 [2] was “Dose-Dependent Effect”; in the experiment on SGC-7901 [3] it was 41%; with SGC-7901 [6], 20.3%; with SGC-7901 [13], 4.06%. The result (in experiment [4]; in experiment [5]; in the experiment on SGC-7901 [1]; in the experiment with SGC-7901 [8]; in [11]) was Active. The viability at 3 µM in the experiment with SGC-7901 [7] amounted to 34.5%. Also, the IC50 (usually the concentration that gives 50% inhibition) in the experiment on SGC-7901 [9] was 5.2 µM. Also, the result in [10] and in [12] was inactive.
Turning to `NCCCCCCN[C@@H]1CC[C@@H](c2ccc(Cl)c(Cl)c2)c2ccccc21` (relative stereo), the result in the experiment with SGC-7901 [1] was Active. Besides, in the experiment on SGC-7901 [9], the IC50 is 11.1 µM.
Take `CC(=O)N[C@H]1CC[C@H](c2ccc(Cl)c(Cl)c2)c2ccccc21` (relative stereo): the result with SGC-7901 [1] was inactive.
With `O=C(CCCCl)N[C@H]1CC[C@H](c2ccc(Cl)c(Cl)c2)c2ccccc21`, the result with SGC-7901 [1] was inactive.
For the compound `NCCCCN[C@@H]1CC[C@@H](c2ccc(Cl)c(Cl)c2)c2ccccc21` (relative stereo), the Activity entry in the experiment on SGC-7901 [2] is “Dose-Dependent Effect”; in the experiment on SGC-7901 [3], 44.6%; in the experiment on SGC-7901 [6], 14.1%; in the experiment with SGC-7901 [13], 2.67%. Also, the result (in experiment [4]; in [5]; in the experiment with SGC-7901 [1]; in the experiment on SGC-7901 [8]; in experiment [11]) was Active. For the same compound, in the experiment with SGC-7901 [7], the viability at 3 µM is 30.7%. Besides, the IC50 in the experiment on SGC-7901 [9] came out at 6.28 µM. Also, the result in experiment [12] and in experiment [14] was inactive.
`COc1ccc(CN[C@@H]2CC[C@@H](c3ccc(Cl)c(Cl)c3)c3ccccc32)cc1` (relative stereo): the result in the experiment on SGC-7901 [1] was Active.
Still for that read-out and setting: then `Clc1ccc([C@@H]2CC[C@@H](NCc3ccccc3)c3ccccc32)cc1Cl` (relative stereo), with “Active”.
On the same count and under the same terms, then `Clc1ccc([C@@H]2CC[C@@H](NCc3cccc4ccccc34)c3ccccc32)cc1Cl` (relative stereo), with “inactive”.
As to `NCCCCCCN[C@@H]1CC[C@H](c2ccc(Cl)c(Cl)c2)c2ccccc21` (relative stereo), the outcome with SGC-7901 [1] was Active. In the experiment on SGC-7901 [9], the IC50 is 18.9 µM.
Regarding `NCCCCN[C@@H]1CC[C@H](c2ccc(Cl)c(Cl)c2)c2ccccc21` (relative stereo), the result with SGC-7901 [1] was Active. In the experiment on SGC-7901 [9], the IC50 was determined as 6.3 µM.
Regarding `Clc1ccc([C@@H]2CC[C@@H](NCc3ccc4c(c3)OCO4)c3ccccc32)cc1Cl`, the result in the experiment with SGC-7901 [1] was inactive.
Turning to `N[C@@H]1CC[C@H](c2ccc(Cl)c(Cl)c2)c2ccccc21` (relative stereo), the result with SGC-7901 [1] was inactive.
Turning to `NCCN[C@@H]1CC[C@H](c2ccc(Cl)c(Cl)c2)c2ccccc21` (relative stereo), the result in the experiment on SGC-7901 [1] was Active. Besides, the 50% inhibitory concentration (IC50) in the experiment on SGC-7901 [9] was determined as 10.7 µM.
Regarding `Clc1ccc(CN[C@@H]2CC[C@@H](c3ccc(Cl)c(Cl)c3)c3ccccc32)cc1Cl` (relative stereo), the outcome in the experiment on SGC-7901 [1] was inactive.
On the same count and under the same terms, then `Cc1ccc(CN[C@@H]2CC[C@@H](c3ccc(Cl)c(Cl)c3)c3ccccc32)cc1` (relative stereo), with “inactive”.
As for `CC(C)(C)OC(=O)N1CCN(CCN[C@@H]2CC[C@@H](c3ccc(Cl)c(Cl)c3)c3ccccc32)CC1` (relative stereo), in the experiment on SGC-7901 [9], the IC50 is 17.1 µM.
Regarding `CN[C@H]1CC[C@@H](c2ccc(Cl)c(Cl)c2)c2ccccc21` [SERTRALINE], in the experiment on SGC-7901 [15], the viability at 8 µM amounted to 55.2%. Also, the Activity in the experiment with SGC-7901 [16] is 20.9%; in the experiment with SGC-7901 [2], “Dose-Dependent Effect”; in the experiment on SGC-7901 [21], 19.7%; in the experiment on SGC-7901 [24], 4.21%. For the same compound, the result in [17], in experiment [20] and in experiment [23] was inactive. Also, the result in [18], in experiment [19], in experiment [4], in experiment [5], in experiment [22] and in [11] was Active. Besides, the result in the experiment on SGC-7901 [25] was Active. The IC50 in the experiment on SGC-7901 [9] worked out at 18.7 µM.
`FC(F)(F)c1cccc(CN[C@@H]2CC[C@@H](c3ccc(Cl)c(Cl)c3)c3ccccc32)c1` (relative stereo): in the experiment with SGC-7901 [1], the outcome was inactive.
The same measure, in the same setting: the same measure for `COc1ccc(CN[C@@H]2CC[C@@H](c3ccc(Cl)c(Cl)c3)c3ccccc32)cc1OC` (relative stereo): “inactive”; for `COc1cccc(CN[C@@H]2CC[C@@H](c3ccc(Cl)c(Cl)c3)c3ccccc32)c1` (relative stereo): “inactive”; for `CCCCN[C@@H]1CC[C@@H](c2ccc(Cl)c(Cl)c2)c2ccccc21` (relative stereo): “Active”.
Take `NCCN[C@@H]1CC[C@@H](c2ccc(Cl)c(Cl)c2)c2ccccc21` (relative stereo): the outcome with SGC-7901 [1] was Active. In addition, the IC50 with SGC-7901 [9] came to 11 µM.
